What was measured:
[1] = Clearance in Sprague-Dawley rat at 1 mg/kg, iv; assay type: ADME, organism-based; conditions: in vivo, read-out: CL(app) (converted)
Outline: (§1)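 Sprague-Dawley rats dosed IV at 1 mg/kg or by oral gavage at 10 mg/kg. Parameters from plasma exposure: AUC(0-t), AUC(0-∞), MRT, T1/2, Tmax, Vz, CLz, Cmax. Values are mean ± SD from three animals.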

[2] = target: Mast/stem cell growth factor receptor Kit (Homo sapiens, UniProt P10721); assay: Inhibition of KIT (unknown origin) preincubated for 60 mins followed by ATP addition and measured after 1 hr by ADP-Glo assay
Mast/stem cell growth factor receptor Kit, sequence (P10721 whole entry): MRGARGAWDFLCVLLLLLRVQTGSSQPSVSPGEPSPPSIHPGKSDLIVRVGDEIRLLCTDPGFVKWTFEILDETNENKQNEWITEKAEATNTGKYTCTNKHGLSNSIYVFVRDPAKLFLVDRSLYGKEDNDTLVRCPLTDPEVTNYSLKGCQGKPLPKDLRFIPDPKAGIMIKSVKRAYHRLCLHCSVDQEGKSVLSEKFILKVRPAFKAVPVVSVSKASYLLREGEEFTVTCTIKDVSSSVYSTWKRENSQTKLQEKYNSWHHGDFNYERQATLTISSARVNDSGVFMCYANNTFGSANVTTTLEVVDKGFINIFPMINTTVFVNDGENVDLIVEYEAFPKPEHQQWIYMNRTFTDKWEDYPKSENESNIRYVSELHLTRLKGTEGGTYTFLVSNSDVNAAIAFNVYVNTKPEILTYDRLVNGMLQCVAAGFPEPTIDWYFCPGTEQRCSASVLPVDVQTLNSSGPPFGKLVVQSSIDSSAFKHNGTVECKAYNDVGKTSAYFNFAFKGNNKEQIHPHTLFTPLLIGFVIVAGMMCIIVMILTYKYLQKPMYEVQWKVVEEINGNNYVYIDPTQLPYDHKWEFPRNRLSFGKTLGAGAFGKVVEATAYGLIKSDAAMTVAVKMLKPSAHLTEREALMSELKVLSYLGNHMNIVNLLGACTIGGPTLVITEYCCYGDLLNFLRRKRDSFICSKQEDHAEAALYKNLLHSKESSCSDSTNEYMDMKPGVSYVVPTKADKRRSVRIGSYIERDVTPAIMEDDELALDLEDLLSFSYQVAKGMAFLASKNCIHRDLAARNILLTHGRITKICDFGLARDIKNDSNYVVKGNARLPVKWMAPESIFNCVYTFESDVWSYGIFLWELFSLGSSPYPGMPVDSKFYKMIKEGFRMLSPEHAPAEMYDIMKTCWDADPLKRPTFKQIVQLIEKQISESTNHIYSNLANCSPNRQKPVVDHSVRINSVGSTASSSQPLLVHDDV
Outline: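 ADP-Glo luminescence assay. Kinase was preincubated with compound for 60 min at room temperature, then ATP/substrate was added and the reaction ran 1 h at 37 °C. ADP-Glo reagent was added for 40 min, then detection reagent for 30 min, and luminescence was read. Enzyme and ATP per target: KIT 20 ng/µL, 50 µM ATP; PDGFRα 2.5 ng/µL, 25 µM ATP; PDGFRβ 1.25 ng/µL, 25 µM ATP. IC50 was taken from the dose-response fit.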

BaF3 [3] = assay: Antiproliferative activity against mouse BaF3 cells transfected with FLT3 ITD mutant harboring AML patient derived GLVQVTGSSDNEYFYVDFREYE sequence assessed as cell growth inhibition incubated for 72 hrs by CCK-8 assay; assay type: functional
Outline: (§2)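 Kinase-transformed isogenic BaF3 lines grown in RPMI 1640 with 10% FBS, 2% L-glutamine and pen/strep at 37 °C, 5% CO2. Seeded at 1500-3000 cells/well and treated with a compound concentration series for 72 h. Viability read by CCK8 absorbance at 450 nm.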

MV4-11 [4] = assay: Antiproliferative activity against human MV4-11 cells transfected with FLT3-ITD mutant assessed as cell growth inhibition incubated for 72 hrs by CCK-8 assay; assay type: functional
Outline: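 Cells kept at 37 °C, 5% CO2. MV4-11 grown in IMDM with 10% FBS. MOLM13, MOLM14, U937 and HL-60 grown in RPMI 1640 with 10% FBS. OCI-AML-2 grown in α-MEM with 20% FBS. Seeded at 1500-3000 cells/well and exposed to a concentration series for 72 h. Viability read by CCK8 absorbance at 450 nm.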

MV4-11 [5] = assay: Antitumor activity against human MV4-11 cells xenografted in nu/nu mouse assessed as inhibition of tumor growth at 100 mg/kg/day, po administered via gavage for 28 days relative to control; assay type: functional; conditions: MV4-11, 672 h, time 28 day, read-out: TGI
Outline: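 MV4-11 cells implanted in mice. Once tumours reached a mean of about 200 mm3, mice were dosed orally once daily for 28 days with vehicle or 25, 50 or 100 mg/kg/day. Tumour size and body weight tracked relative to starting values; final tumour weight also recorded.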

BaF3 [6] = assay: Antiproliferative activity against mouse BaF3 cells transfected with FLT3 ITD mutant harboring FLAG-tagged DYKDDDDK sequence assessed as cell growth inhibition incubated for 72 hrs by CCK-8 assay; assay type: functional; outline: as §2
[7] = AUC (0 to t) in Sprague-Dawley rat at 10 mg/kg, po; assay type: ADME, organism-based; parameters: dose 10 mg/kg, route po; conditions: in vivo; outline: as §1
cells [8] = assay type: functional; conditions: Homo sapiens, AML3; time 72 hrs
[9] = target: Platelet-derived growth factor receptor alpha (Homo sapiens, UniProt P16234); assay: Inhibition of PDGFRalpha (unknown origin) assessed as residual activity at 1 uM preincubated for 60 mins followed by ATP addition and measured after 1 hr by ADP-Glo assay relative to control; conditions: time 2.0 hrs
Platelet-derived growth factor receptor alpha, sequence (P16234 whole entry): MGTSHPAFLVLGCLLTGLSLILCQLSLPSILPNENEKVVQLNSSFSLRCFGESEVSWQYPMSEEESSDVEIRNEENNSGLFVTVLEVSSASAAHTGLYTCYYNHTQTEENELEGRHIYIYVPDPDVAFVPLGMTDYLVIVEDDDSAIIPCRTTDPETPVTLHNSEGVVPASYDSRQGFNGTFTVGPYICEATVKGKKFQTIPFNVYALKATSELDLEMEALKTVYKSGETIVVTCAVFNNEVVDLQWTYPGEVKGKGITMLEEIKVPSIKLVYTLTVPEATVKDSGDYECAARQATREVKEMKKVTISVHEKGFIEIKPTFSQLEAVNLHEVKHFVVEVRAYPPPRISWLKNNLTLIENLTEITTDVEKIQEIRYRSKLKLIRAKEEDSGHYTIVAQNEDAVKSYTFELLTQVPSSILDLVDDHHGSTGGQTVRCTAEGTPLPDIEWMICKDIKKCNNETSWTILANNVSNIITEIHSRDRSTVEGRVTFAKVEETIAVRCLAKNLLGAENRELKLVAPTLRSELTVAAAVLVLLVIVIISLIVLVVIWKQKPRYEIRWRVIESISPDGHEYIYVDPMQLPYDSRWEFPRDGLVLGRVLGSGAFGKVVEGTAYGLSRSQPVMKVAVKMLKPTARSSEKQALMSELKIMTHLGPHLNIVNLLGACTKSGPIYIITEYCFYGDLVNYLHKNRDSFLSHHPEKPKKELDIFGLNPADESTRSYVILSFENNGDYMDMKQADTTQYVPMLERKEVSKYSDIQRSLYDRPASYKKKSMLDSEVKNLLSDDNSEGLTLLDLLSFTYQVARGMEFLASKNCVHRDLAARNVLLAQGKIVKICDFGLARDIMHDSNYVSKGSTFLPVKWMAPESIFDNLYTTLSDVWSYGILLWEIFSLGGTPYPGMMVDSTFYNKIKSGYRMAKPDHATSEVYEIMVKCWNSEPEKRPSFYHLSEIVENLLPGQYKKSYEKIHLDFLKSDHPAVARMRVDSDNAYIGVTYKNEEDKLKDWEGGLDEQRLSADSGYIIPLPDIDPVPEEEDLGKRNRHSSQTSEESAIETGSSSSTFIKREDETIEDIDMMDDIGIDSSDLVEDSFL

[10] = Tmax in Sprague-Dawley rat at 1 mg/kg, iv; assay type: ADME, organism-based; conditions: in vivo
Outline: (§3)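 Sprague-Dawley rats were dosed either intravenously at 1 mg/kg or by oral gavage at 10 mg/kg. Plasma PK parameters were AUC(0-t), AUC(0-∞), MRT(0-t), T1/2, Tmax, Vz, CLz, Cmax and F%. Values are the mean ± SD of three independent animals.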

[11] = Oral bioavailability in Sprague-Dawley rat at 10 mg/kg; assay type: ADME, organism-based; conditions: in vivo; outline: as §3
OCI-AML2 = assay: cells; assay type: functional; conditions: Homo sapiens, time 72 hrs
MV4-11 [12] = assay: Downregulation of c-Myc protein expression in human MV4-11 cells harboring FLT3-ITD mutant incubated for 4 hrs by Western blot analysis; assay type: functional, cell-based; conditions: dose 0.01-3 µM
Outline: (§4)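 Cells were exposed to the compound at a series of concentrations for 4 h, and whole-cell lysates were analysed by Western blot. MV4-11 cells were grown in IMDM with 10% FBS. MOLM13 and MOLM14 cells were grown in RPMI 1640 with 10% FBS. All cultures were kept at 37 °C with 5% CO2.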

[13] = Clearance in Sprague-Dawley rat at 10 mg/kg, po; assay type: ADME, organism-based; conditions: in vivo, read-out: CL(app) (converted); outline: as §1
BaF3 [14] = assay: Antiproliferative activity against mouse BaF3 cells transfected with TEL-fused cKIT assessed as cell growth inhibition incubated for 72 hrs by CCK-8 assay; assay type: functional; outline: as §2
[15] = Cmax in Sprague-Dawley rat at 1 mg/kg, iv; assay type: ADME, organism-based; parameters: dose 1 mg/kg, route iv; conditions: in vivo; outline: as §1
MOLM-14 = assay: Induction of apoptosis in human MOLM-14 cells harboring FLT3-ITD mutant assessed as increase in cleaved caspase-3 level incubated for 24 hrs by Western blot analysis; assay type: functional, cell-based; conditions: dose 0.1-3 µM
cells [16] = assay type: functional; conditions: Homo sapiens, AML4; time 72 hrs
[17] = target: T1, Signal transducer and activator of transcription 5A (Homo sapiens) (UniProt P42229); assay: Inhibition of STAT5 phosphorylation at Tyr694 residue in human MOLM-13 cells harboring FLT3-ITD mutant incubated for 4 hrs by Western blot analysis; assay type: cell-based; conditions: dose 0.01-3 µM; outline: as §4
T1 sequence (whole entry): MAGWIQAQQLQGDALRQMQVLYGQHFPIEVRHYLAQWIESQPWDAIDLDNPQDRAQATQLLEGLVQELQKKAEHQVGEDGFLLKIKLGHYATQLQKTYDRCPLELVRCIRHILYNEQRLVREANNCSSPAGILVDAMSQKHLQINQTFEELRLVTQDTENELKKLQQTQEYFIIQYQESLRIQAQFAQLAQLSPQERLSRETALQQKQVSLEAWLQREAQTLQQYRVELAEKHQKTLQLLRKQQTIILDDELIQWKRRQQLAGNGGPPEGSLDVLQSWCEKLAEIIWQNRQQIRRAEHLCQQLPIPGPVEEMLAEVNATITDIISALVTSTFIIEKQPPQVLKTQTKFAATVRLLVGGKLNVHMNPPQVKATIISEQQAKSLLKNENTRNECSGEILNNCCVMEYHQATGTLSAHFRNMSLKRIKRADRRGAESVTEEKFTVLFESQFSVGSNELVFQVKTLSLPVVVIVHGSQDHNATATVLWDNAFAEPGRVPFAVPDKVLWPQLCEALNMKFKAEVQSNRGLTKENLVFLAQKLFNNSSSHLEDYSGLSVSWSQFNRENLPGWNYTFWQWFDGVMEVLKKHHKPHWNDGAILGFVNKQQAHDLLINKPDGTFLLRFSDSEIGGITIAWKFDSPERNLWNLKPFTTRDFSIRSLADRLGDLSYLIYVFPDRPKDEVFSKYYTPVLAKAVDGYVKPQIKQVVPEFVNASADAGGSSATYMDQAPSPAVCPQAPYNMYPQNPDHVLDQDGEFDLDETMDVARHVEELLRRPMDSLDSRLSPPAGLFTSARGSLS

CC(=O)Nc1cc(Oc2ccc(NC(=O)Cc3ccccc3C(F)(F)F)cc2)ncn1
clearance [1]: 11.7 mL/min/kg
IC50 [2]: 681 nM
GI50 (BaF3 [3]): 32 nM
GI50 (MV4-11 [4]): 284 nM
inhibition in vivo at 100 mg/kg/day (MV4-11 [5]): 80%
GI50 (BaF3 [6]): 85 nM
AUC(0-t) [7]: 26700 ng·h/mL
GI50 (cells [8]): > 10000 nM
Activity [9]: 3.3%
Tmax [10]: 1.2 min
F [11]: 171%
GI50 (OCI-AML2): > 10000 nM
Activity (MV4-11 [12]): Dose-Dependent Effect
CL/F [13]: 6.67 mL/min/kg
GI50 (BaF3 [14]): > 10000 nM
Cmax [15]: 1030 ng/mL
Activity (MOLM-14): Dose-Dependent Effect
GI50 (cells [16]): > 10000 nM
inhibition [17]: Dose-Dependent Effect
